Results taken from ChEMBL document CHEMBL4017532, “Multifunctional Hybrid Compounds Derived from 2-(2,5-Dioxopyrrolidin-1-yl)-3-methoxypropanamides with Anticonvulsant and Antinociceptive Properties” (J Med Chem, 2017).
Activity calls are given as the source filed them.

Experiments:
Mus musculus [1] = assay: Protection index, ratio of TD50 for neurotoxicity in ip dosed Albino Swiss CD-1 mouse to ED50 for ip dosed Albino Swiss CD-1 mouse model of 6 Hz-induced siezures
In short: (§1)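 Acute neurological toxicity after ip dosing (1% Tween 80 suspension) was assessed in the mouse chimney test. TD50 with 95% confidence limits was derived by probit analysis. Protective index is TD50 from the chimney test divided by ED50 from the MES, scPTZ or 6 Hz test.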

Mus musculus [2] = assay: Antiallodynic activity in oxaliplatin-induced Albino Swiss CD-1 mouse model of peripheral neuropathy assessed as elevation in pain sensitivity threshold administered ip 30 mins prior to oxaliplatin challenge; format: functional, organism-based
In short: (§2)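 Male CD-1 mice, 18–25 g, that had developed oxaliplatin-induced tactile allodynia were dosed ip 30 min before testing. Doses were 25, 50 or 100 mg/kg, or 50, 100 or 150 mg/kg for the reference. Vehicle was 1% aqueous Tween 80. Paw-withdrawal force was measured by von Frey filaments. Data are mean ± SEM, analysed by repeated-measures ANOVA with Dunnett's test against oxaliplatin plus vehicle mice.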

Mus musculus [3] = assay: Anticonvulsant activity in ip dosed Albino Swiss CD-1 mouse assessed as protection against maximal electroshock-induced seizures pretreated up to 2 hrs followed by 50 Hz current induction for […] measured at time to peak effect; format: functional; settings: Swiss CD-1, ip
Mus musculus [4] = assay: Antinociceptive activity in Albino Swiss CD-1 mouse assessed as inhibition of formalin-induced inflammatory pain response administered ip 30 mins before formalin injection measured after 15 to 30 mins; format: functional; settings: Swiss CD-1, ip
In short: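 Male CD-1 mice were given test agents ip 30 min before subcutaneous intraplantar formalin. Doses were 12.5, 25 or 50 mg/kg, or 100, 150 or 200 mg/kg for the reference. Vehicle was 1% Tween 80 at 10 mL/kg. Paw licking time was recorded in phase I (0–5 min) and phase II (15–30 min). Data are mean ± SEM of 8–10 mice, by Dunnett's test. ED50 was obtained by log-probit analysis with 95% confidence limits.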

Mus musculus [5] = assay: Analgesic activity in Albino Swiss CD-1 mouse assessed as increase in pain response latency administered at 150 mg/kg, ip treated up to 90 mins prior to tet by hot plate assay; format: functional, organism-based
In short: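 Male CD-1 mice, 18–25 g, 6–12 per group, given test agents as 1% aqueous Tween 80 suspension ip. Doses were 50, 100 or 150 mg/kg, with morphine hydrochloride at 4 mg/kg as reference. Mice were placed on the hot plate 15, 30, 45, 60 and 90 min after dosing, and latency to pain reaction was recorded.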

Mus musculus [6] = assay: Antiallodynic activity in oxaliplatin-induced Albino Swiss CD-1 mouse model of peripheral neuropathy assessed as elevation in pain sensitivity threshold at 25 mg/kg, ip administered 30 mins prior to oxaliplatin challenge relative to control; format: functional; in short: as §2
Rattus norvegicus [7] = species on record: Rattus norvegicus; assay: Displacement of [3H]CGP 39653 from NMDA receptor in rat cerebral cortex at 100 uM after 60 mins by liquid scintillation counting
In short: (§3)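 Radioligand binding was run as a contract service. Percent inhibition of specific labelled-ligand binding was measured at 100 μM test compound, or 200 μM for hERG.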

Mus musculus [8] = assay: Antinociceptive activity in Albino Swiss CD-1 mouse assessed as inhibition of capsaicin-induced nociception by measuring time spent licking injected paw at 100 mg/kg, ip administered 30 mins mins prior to capsaicin challenge measured for 5 mins relative to control; format: functional; settings: Swiss CD-1, ip
In short: (§4)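 Mice (male CD-1, 18–25 g) were pretreated ip 30 min before intraplantar capsaicin. Doses were 25, 50 or 100 mg/kg, or 100, 150 or 200 mg/kg for the reference. Vehicle was 1% Tween 80 at 10 mL/kg. Duration of nociceptive response was scored over 5 min after injection. Data are mean ± SEM of 8–10 mice, by one-way ANOVA with Dunnett's test against vehicle.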

Mus musculus [9] = assay: Antinociceptive activity in Albino Swiss CD-1 mouse assessed as inhibition of capsaicin-induced nociception by measuring time spent licking injected paw at 50 mg/kg, ip administered 30 mins mins prior to capsaicin challenge measured for 5 mins relative to control; format: functional; settings: Swiss CD-1, ip; in short: as §4
Rattus norvegicus [10] = species on record: Rattus norvegicus; assay: Displacement of [3H]GABA from GABA transporter in rat cerebral cortex at 100 uM by liquid scintillation spectrometry; in short: as §3
Mus musculus [11] = assay: Antiallodynic activity in oxaliplatin-induced Albino Swiss CD-1 mouse model of peripheral neuropathy assessed as elevation in pain sensitivity threshold at […], ip administered 30 mins prior to oxaliplatin challenge relative to control; format: functional
Mus musculus [12] = assay: Protection index, ratio of TD50 for neurotoxicity in ip dosed Albino Swiss CD-1 mouse to ED50 for ip dosed pentylenetetrazole induced seizure Albino Swiss CD-1 mouse model; in short: as §1
[13] = Neurotoxicity in ip dosed Albino Swiss CD-1 mouse assessed as induction of motor impairment measured up to 60 secs by chimney test; format: toxicity, organism-based; settings: in vivo; in short: as §1

COCC(C(=O)N1CCN(c2ccc(C(F)(F)F)cc2)CC1)N1C(=O)CCC1=O (stereo not drawn)
Ratio TD50/ED50 (Mus musculus [1]): 5.8 - 8.9 | Activity (Mus musculus [2]): Dose-dependent effect | ED50 (Mus musculus [3]): 79.5 to 83.3 mg/kg | ED50 (Mus musculus [4]): 5.1 mg/kg | Activity (Mus musculus [5]): inactive | Activity (Mus musculus [6]): 112.6% | inhibition (Rattus norvegicus [7]): inactive | inhibition in vivo at 100 mg/kg (Mus musculus [8]): 59.3% | inhibition in vivo at 50 mg/kg (Mus musculus [9]): 32.7% | inhibition (Rattus norvegicus [10]): inactive | Activity (Mus musculus [11]): 122% | Ratio TD50/ED50 (Mus musculus [12]): 1.6 | TD50 at 1 min [13]: 156 to 199 mg/kg
